The source of these data is ChEMBL document CHEMBL4513216, “Probing the Open Global Health Chemical Diversity Library for Multistage-Active Starting Points for Next-Generation Antimalarials” (ACS Infect Dis, 2020).

This data set is described as follows: Toxicity liver stage against HepG2, at 10uM. The note with it: human, HepG2-A16-CD81EGFP cells; read-out: INHIBITION
More on the design: test concentration 10 uM, cell line HepG2-A16-CD81EGFP. It counts as cell-based. In short, it runs like this: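 Uninfected HepG2-A16-CD81EGFP cells, 3 × 10^3 per well, 1536-well, plated on prespotted compound at 10 μM final, parasite-free screening media added to match infected plates; puromycin 10 μM positive, DMSO 0.5% negative; run in parallel with 48 h PbLuc assay at 37 °C, 5% CO2; viability by CellTiter-Glo luminescence, normalized to controls.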
`CC(=O)N1CCCC(C(=O)Nc2ccccc2Cc2ccccc2)C1` (stereo not given): the cytotoxicity at 10 µM turned out to be 3.88%.

For `COCCOc1ccc(-c2noc([C@@H]3CCCN3C3CCC3)n2)cn1`, the cytotoxicity at 10 µM is -4.26%.

Take `CO[C@@H]1CN(c2ccccc2)S(=O)(=O)[C@@]12CCN(C)C2`: the cytotoxicity at 10 µM was 3.33%.

For `COc1cccc(CN2CC(O)CN(S(C)(=O)=O)CC2=O)c1OC` (stereo not given), the cytotoxicity at 10 µM is -0.686%.

Consider `O=c1c(NCCc2ccc(O)cc2)c(NCc2ccncc2)c1=O`, for which the cytotoxicity at 10 µM was -5.46%.

For `O=C(c1ccc[nH]1)N1CCO[C@H]2CC(COCc3ccccn3)C[C@@H]21` (stereo not given in full), the cytotoxicity at 10 µM is 0.718%.

Turning to `Cc1ccc(CN2CC[C@@H](N(C)C(C)C)[C@@H]2Cc2ccccc2)o1`, the cytotoxicity at 10 µM was -3.52%.

Take `CC(C)Cc1noc(C2CCCCN2C(=O)CCc2cnn(C)c2)n1` (stereo not given): the cytotoxicity at 10 µM came out at 3.6%.

Turning to `Cc1cccc(CN2CCOCC2c2[nH]ncc2C)n1` (stereo not given), the cytotoxicity at 10 µM stood at 6.91%.

Consider `O=C(O)CCCN1C[C@@H](c2ccccc2F)[C@@]2(CCCCC(=O)N2)C1`, for which the cytotoxicity at 10 µM stood at 4.6%.

For the compound `CCCn1nc(C)c(C(=O)N(C)[C@@H]2CC[C@@H](N3CCCC3)[C@@H]2O)c1C`, the cytotoxicity at 10 µM came to 2.28%.

On to `CS(=O)(=O)CCCN1CCSCC1c1ccc(Cl)cc1` (stereo not given), for which the cytotoxicity at 10 µM is -14.5%.

As for `CC(C)CNC(=O)C(C)N1CCN(C2CCN(C(C)C)CC2)CC1` (stereo not given), the cytotoxicity at 10 µM is -7.09%.

For `O=C(Cn1ccc(=O)[nH]c1=O)NCc1cccnc1OCC(F)(F)F`, the cytotoxicity at 10 µM was -5.88%.

`Cc1csc(N(C)C(=O)C2CC(=O)N(c3ccccc3F)C2)n1` (stereo not given): the cytotoxicity at 10 µM was 9.95%.

As to `CN(C(=O)c1ccncc1)c1ccccc1S(C)(=O)=O`, the cytotoxicity at 10 µM is 7.39%.

With `COc1ncc(NCc2ccsc2)cc1C(N)=O`, the cytotoxicity at 10 µM came to 1.25%.

Turning to `Cc1[nH]ncc1C(=O)NCC1CCC2(CC1)OCCO2`, the cytotoxicity at 10 µM is -8.2%.

Turning to `Cc1n[nH]c(C2CN(C(=O)COCC(F)(F)F)CCO2)n1` (stereo not given), the cytotoxicity at 10 µM was found to be 1.26%.

On to `CC(CC(=O)N1CCCN(Cc2cscn2)CC1)n1cccc1` (stereo not given), for which the cytotoxicity at 10 µM was -8.01%.

Consider `COc1ccc(NCC(=O)NCC(=O)N2CCCC2)c(C(F)(F)F)c1`, for which the cytotoxicity at 10 µM is 6.78%.

On to `Cc1cc(C)n(-c2cncc(NCCNC(=O)c3cccnc3)n2)n1`, for which the cytotoxicity at 10 µM stood at 7.45%.

Consider `O=S(=O)(Cc1cccc(F)c1)NCC(O)Cc1ccccc1` (stereo not given), for which the cytotoxicity at 10 µM was 9.01%.

`O=C(CCNS(=O)(=O)c1ccc(F)cc1)NCc1ccoc1`: the cytotoxicity at 10 µM was -6.08%.

`CC(O)CN1CCN(C(=O)c2cnn(-c3ccccc3Cl)c2)CC1` (stereo not given): the cytotoxicity at 10 µM was -8.9%.

As to `Cc1ccc(C2COCCN2C(=O)c2ccc(C#N)cc2)o1` (stereo not given), the cytotoxicity at 10 µM is -5.08%.

Take `CC1CN(C(=O)Nc2ccc(Cl)c(C(=O)NC3CC3)c2)CC(C)(C)O1` (stereo not given): the cytotoxicity at 10 µM is 6.5%.

As to `Cc1nn(C)c(N2CCOCC2)c1CNCc1cccnc1`, the cytotoxicity at 10 µM turned out to be 7.11%.

`Cc1cc(S(=O)(=O)NC(=O)CCc2cccnc2)c(C)s1`: the cytotoxicity at 10 µM was found to be 8.28%.

Take `CC(C)(C)C(=O)NS(=O)(=O)c1ccc(F)cc1C(F)(F)F`: the cytotoxicity at 10 µM was -1.18%.

With `Cc1cc(SC(C)(C)C)ccc1NCC(=O)NC(N)=O`, the cytotoxicity at 10 µM was -17.1%.

Consider `Cc1nnc(C(C)N2CCc3[nH]c4ccccc4c3C2)o1` (stereo not given), for which the cytotoxicity at 10 µM was -9.42%.

Take `COc1cccc(NC(=O)NCC(Cc2cnn(C)c2)C(N)=O)c1` (stereo not given): the cytotoxicity at 10 µM was -6.52%.

As to `Cc1noc(C)c1CC(=O)N1CCCN(C)c2ccc(Cl)cc21`, the cytotoxicity at 10 µM was found to be 9.71%.

Consider `CC(C1CC1)N(CC(=O)NCC(F)(F)F)C1CC1` (stereo not given), for which the cytotoxicity at 10 µM was -4.42%.

For `O=S(=O)(Cc1ccccc1)NCCc1nnc2n1CCC2`, the cytotoxicity at 10 µM was found to be 14.5%.

Turning to `CN(C)C(=O)CCCS(=O)(=O)Cc1cc(Cl)c2c(c1)OCCO2`, the cytotoxicity at 10 µM was 2.47%.

Consider `COc1ccc(CN(CCC#N)CCN2CCOCC2)c(OC)c1`, for which the cytotoxicity at 10 µM was -1.39%.

`CN(C1CCCC1)C(C)(C)C(=O)NCCNC(N)=O`: the cytotoxicity at 10 µM was -46.3%.

Turning to `C[S+]([O-])c1nncn1CC(=O)c1ccc2c(c1)CCO2` (stereo not given), the cytotoxicity at 10 µM is -2.85%.

For `COC1COC2(CCN(C(=O)c3ccc4ccccc4c3)CC2)C1` (stereo not given), the cytotoxicity at 10 µM is -98.4%.

In the case of `CCOCC(=O)N1CCc2nc(C)nc(NC(C)C)c2CC1`, the cytotoxicity at 10 µM was -98.7%.

As to `CS(=O)(=O)N1CCC2(CCN(C(=O)c3cccs3)CC2)CC1`, the cytotoxicity at 10 µM is -108%.

In the case of `COC1COC2(CCN(S(=O)(=O)c3ccc(F)cc3)CC2)C1` (stereo not given), the cytotoxicity at 10 µM was -95.9%.

On to `Cc1cnc(N2CCc3onc(COc4cccnc4)c3C2)nc1`, for which the cytotoxicity at 10 µM was -111%.

Regarding `O=C(c1ccncc1)N1C[C@@H]2OCCN(CCN3CCCC3)[C@@H]2C1`, the cytotoxicity at 10 µM is -77.1%.

For `CN(Cc1cncnc1)[C@H]1CN(Cc2ccco2)[C@@H]2CCCO[C@@H]21`, the cytotoxicity at 10 µM was -78.7%.

In the case of `CC(=O)N1CCCC2(CCN(C(=O)c3ccc(Cl)c(C(F)(F)F)c3)C2)C1` (stereo not given), the cytotoxicity at 10 µM is -74.4%.

In the case of `CCNc1ncc(C(=O)NCc2ccc3nsnc3c2)cn1`, the cytotoxicity at 10 µM came to 2.34%.

Take `Cc1ccsc1CN(Cc1ncccc1C(=O)O)C1CC1`: the cytotoxicity at 10 µM is -5.8%.

Consider `CCN1CC(C(=O)N2CCc3cc(C(N)=O)n(C)c3C2)CC1=O` (stereo not given), for which the cytotoxicity at 10 µM is -47.5%.

Consider `Cc1nc2c(c(NCc3ccc(-c4ccccn4)s3)n1)CCNCC2`, for which the cytotoxicity at 10 µM was -59.5%.

As for `Cc1c(C(=O)N2C[C@@H](CN(C)CCO)[C@@H](CO)C2)sc2ccccc12`, the cytotoxicity at 10 µM was -11%.

Consider `NC(=O)CN1CC2(CCC1=O)CCN(C(=O)c1ccccc1F)CC2`, for which the cytotoxicity at 10 µM worked out at 23.5%.

For the compound `COCCn1ccnc1CN1CCc2[nH]cnc2C1c1cnn(C)c1C` (stereo not given), the cytotoxicity at 10 µM is -2.77%.

As to `CC(C)n1ccnc1C1CCCN(c2ccncc2F)C1` (stereo not given), the cytotoxicity at 10 µM was -4.96%.

As to `Cc1cc(N2CCC(O)(C(=O)O)CC2)nc2ccccc12`, the cytotoxicity at 10 µM is -41.5%.

On to `Cc1cnn(CCNCc2cccc(C#N)c2)c1`, for which the cytotoxicity at 10 µM was -2.01%.

With `O=C(NCC1CCSCC1)N(CCCO)C1CCc2ccccc21` (stereo not given), the cytotoxicity at 10 µM turned out to be 5.77%.

On to `COc1ccc(CN(C)CC(=O)NC2(C)CCS(=O)(=O)C2)cc1F` (stereo not given), for which the cytotoxicity at 10 µM came to 7.44%.

Turning to `CCn1cnnc1C1CCN(C(=O)COCCc2ccccc2)CC1`, the cytotoxicity at 10 µM worked out at 0.602%.

For the compound `Cc1ccc(S(=O)(=O)N2CC[C@H]3CO[C@H](CN(C)C)[C@H]3C2)cc1`, the cytotoxicity at 10 µM was -98.3%.

As to `CN(Cc1ccco1)Cc1cnc2n1CCN(S(C)(=O)=O)CC2`, the cytotoxicity at 10 µM was -2.75%.

`CC(C)NC(=O)[C@@H]1CC[C@@H]2[C@@H](CCN2Cc2ccc3ccccc3n2)O1`: the cytotoxicity at 10 µM came out at 3.98%.

Regarding `Fc1ccc(CN2Cc3nccn3CC(CN3CCOCC3)C2)cc1` (stereo not given), the cytotoxicity at 10 µM was -73.7%.

For the compound `CCN1CCOCC12CCN(c1cnccn1)CC2`, the cytotoxicity at 10 µM was -111%.

With `Cn1cc(CN2C[C@@H]3COC[C@]3(C(=O)NCCc3ccccc3)C2)cn1`, the cytotoxicity at 10 µM was 8.86%.

Take `CC(C)N1CCO[C@@H]2CN(C(=O)NCc3ccccc3)CC[C@@H]2C1`: the cytotoxicity at 10 µM is -102%.

In the case of `CN1CCN(Cc2cccnc2)C(=O)C12CCN(Cc1ccco1)CC2`, the cytotoxicity at 10 µM is -4.34%.

In the case of `CCOCC(=O)N1C[C@@H]2CCN(c3cnccn3)C[C@@H]2C1`, the cytotoxicity at 10 µM came to 1.2%.
